According to ChEMBL document CHEMBL3596186, “Synthesis and biological evaluation of diarylthiazole derivatives as antimitotic and antivascular agents with potent antitumor activity” (Bioorg Med Chem, 2015):
The source made the active and inactive calls. No cut-off for these calls is given here.

Tests used:
HepG2 [1] = assay: Cell cycle arrest in human HepG2 cells assessed as accumulation at G2/M phase at 0.2 uM after 24 hrs by flow cytometry (reference value: 11.29%); type: functional
HCT-116 [2] = assay: Induction of apoptosis in human HCT116 cells assessed as late apoptotic cells at 1 uM after 48 hrs by annexin V/propidium iodide staining-based flow cytometry (reference value: 1.71%); type: functional
HepG2 [3] = assay: Induction of apoptosis in human HepG2 cells assessed as necrotic cells at 0.5 uM after 48 hrs by annexin V/propidium iodide staining-based flow cytometry (reference value: 1.59%); type: functional
Mus musculus = assay: Toxicity in Balb/c athymic nude mouse xenografted with human SKOV3 cells assessed as loss in body weight at 20 to 50 mg/kg, ip administered daily; type: organism-based, SK-OV-3; conditions: in vivo
Outline: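 Female Balb/C athymic nude mice, 5-6 weeks old, carrying s.c. right-flank SK-OV-3 xenografts started from cells in HBSS. At about 100 mm3, groups of 6 received vehicle, 5-FU 10 mg/kg, or test agent i.p. daily. Body weight was measured every two days.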

Tubulin (Homo sapiens) = Tubulin (Homo sapiens) (UniProt P68371+Q9H4B7+P0DPH7+P68366+Q13509+Q71U36+P04350+Q3ZCM7+P07437+P68363+Q9BQE3+Q6PEY2+Q13885+Q9BVA1+Q9BUF5); assay: Binding affinity to tubulin in human HepG2 cells at 5 uM after 4 hrs by EBI competition assay; type: cell-based
Outline: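 HepG2 cells seeded at 500,000 cells/well, allowed to adhere, then treated with compound for 4 h. EBI added at 100 µM for 1.5 h. Cell extracts (about 20 µg protein) run on 10% SDS-PAGE, blotted to PVDF, probed with anti-β-tubulin, detected by ECL with GAPDH as loading control. Read-out is loss of the faster-migrating β-tubulin–EBI adduct band.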

HepG2 [4] = assay: Cell cycle arrest in human HepG2 cells assessed as accumulation at G1 phase at 1 uM after 24 hrs by flow cytometry (reference value: 62.74%); type: functional
HCT-116 [5] = assay: Induction of apoptosis in human HCT116 cells assessed as late apoptotic cells at 1 uM after 24 hrs by annexin V/propidium iodide staining-based flow cytometry (reference value: 1.71%); type: functional
HepG2 [6] = assay: Induction of apoptosis in human HepG2 cells assessed as early apoptotic cells at 1 uM after 48 hrs by annexin V/propidium iodide staining-based flow cytometry (reference value: 0.87%); type: functional
HepG2 [7] = assay: Induction of apoptosis in human HepG2 cells assessed as viable cells at 0.5 uM after 24 hrs by annexin V/propidium iodide staining-based flow cytometry (reference value: 89.8%); type: functional; conditions: HepG2, 24 h, read-out: Activity
HCT-116 [8] = assay: Induction of apoptosis in human HCT116 cells assessed as early apoptotic cells at 0.5 uM after 48 hrs by annexin V/propidium iodide staining-based flow cytometry (reference value: 2.83%); type: functional
Outline: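 HCT116 cells treated with compound or DMSO for 24 or 48 h, trypsinized, washed twice in PBS and dual-stained with annexin-V and PI. Analysed by flow cytometry: early apoptotic cells scored as annexin-V+/PI−, late apoptotic cells as annexin-V+/PI+.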

[9] = Inhibition of pig microtubule polymerization after 30 mins by turbidimetric assay; parameters: species or system Sus scrofa
Outline: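 Porcine-brain MAP-rich tubulin at 3 mg/mL preincubated 30 min at 4 °C in 0.1 M PIPES pH 6.9, 2 mM MgCl2, 0.5 mM EGTA. Compounds added 2 min before the run, then 1 mM GTP. Turbidity followed kinetically at 340 nm at 37 °C; assembly IC50 derived by Hamel's method.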

SK-OV-3 [10] = assay: Antitumor activity against human SKOV3 cells xenografted in Balb/c athymic nude mouse assessed as tumor growth inhibition at 50 mg/kg, ip administered daily after 42 days; type: functional; conditions: SK-OV-3, ip, 1008 h, read-out: TGI
HepG2 [11] = assay: Antiproliferative activity against human HepG2 cells after 48 hrs by MTT assay; type: functional, cell-based; conditions: HepG2, 48 h
Outline: (§1)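 HCT116, HepG2, SMMC-7721, SK-OV-3 and A2780s grown in DMEM; A549 and MCF-7 in RPMI-1640; all with 10% FBS and penicillin/streptomycin at 37 °C, 5% CO2. Log-phase cells at 40,000-50,000 cells/mL treated with graded concentrations for 48 h. MTT 3 h, DMSO solubilization, A570. IC50 from percent growth versus untreated control; mean ± SEM of ≥3 independent dose-response experiments.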

[12] = Antiproliferative activity against human A2780S cells after 48 hrs by MTT assay; type: functional, cell-based; conditions: A2780, 48 h; outline: as §1
HCT-116 [13] = assay: Cell cycle arrest in human HCT116 cells assessed as accumulation at S phase at 0.2 uM after 24 hrs by flow cytometry (reference value: 25.66%); type: functional
HCT-116 [14] = assay: Antitumor activity against human HCT116 cells xenografted in ip dosed Balb/c athymic nude mouse assessed as tumor growth inhibition administered daily; type: functional, organism-based
Outline: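 Female Balb/C athymic nude mice, 5-6 weeks old, implanted s.c. in the right flank with HCT116 cells in 100 µL HBSS. Tumor volume (π/6 × L × W²) and body weight measured every 2 days. Inhibition = (1 − treated/control tumor weight) × 100%.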

HCT-116 [15] = assay: Induction of apoptosis in human HCT116 cells assessed as late apoptotic cells at 0.5 uM after 48 hrs by annexin V/propidium iodide staining-based flow cytometry (reference value: 1.71%); type: functional
SK-OV-3 [16] = assay: Antiproliferative activity against human SKOV3 cells after 48 hrs by MTT assay; type: functional, cell-based; conditions: SK-OV-3, 48 h; outline: as §1
SK-OV-3 [17] = assay: Antitumor activity against human SKOV3 cells xenografted in Balb/c athymic nude mouse assessed as tumor growth inhibition at 20 mg/kg, ip administered daily after 42 days; type: functional; conditions: SK-OV-3, ip, 1008 h, read-out: TGI
Outline: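 Female Balb/C athymic nude mice, 5-6 weeks old, bearing s.c. right-flank SK-OV-3 xenografts implanted in HBSS. At about 100 mm3, groups of 6 given vehicle, 5-FU 10 mg/kg or compound 20 mg/kg i.p. daily. Tumors measured every 2 days (π/6 × L × W²); inhibition = (1 − treated/control tumor weight) × 100%.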

Activity (Tubulin (Homo sapiens)): inactive | IC50 [9]: 2740 nM | IC50 (HepG2 [11]): 26.4 nM | IC50 (SK-OV-3 [16]): 14.2 nM
SMILES: CCOc1ccc(-c2nc(N)sc2-c2cc(OC)c(OC)c(OC)c2)cc1
Activity (HepG2 [1]): 19.56% | Activity (HCT-116 [2]): 32.6% | Activity (HepG2 [3]): 0.7% | Activity (Mus musculus): Toxic | Activity (HepG2 [4]): 8.69% | Activity (HCT-116 [5]): 17.1% | Activity (HepG2 [6]): 74% | viability at 0.5 µM (HepG2 [7]): 80.7% | Activity (HCT-116 [8]): 40.3% | inhibition in vivo at 50 mg/kg (SK-OV-3 [10]): 72.7% | IC50 [12]: 16 nM | Activity (HCT-116 [13]): 22% | Activity (HCT-116 [14]): Dose-dependent effect | Activity (HCT-116 [15]): 26.2% | inhibition in vivo at 20 mg/kg (SK-OV-3 [17]): 49.6%
